From paper PMC3217903 (Biochemistry, 2011)

Assays:
[1] = IP6 binding to free PH domain, intrinsic tryptophan fluorescence titration; settings: read-out: KD(IP6); free PH domain 0.5 μM, 25°C, binding buffer plus 10 mM DTT
How it was run: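 GST-fused PH domain (0.5 μM) titrated with IP6. Intrinsic Trp excitation 284 nm; emission 322 nm (GRP1) or 340 nm (PLCδ1). A parallel control with sodium phosphate at six times the IP6 concentration is subtracted after dilution correction. KD from nonlinear least-squares hyperbolic fit. Triplicate titrations, mean ±1 SD; reported constants average ≥3 independent fits.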

[2] = Competitive displacement assay; format: binding; settings: ratio of equilibrium KD values
How it was run: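 Human GRP1 PH (residues 255–392) or mouse PLCδ1 PH (12–142) GST fusions, made in E. coli BL21. Sonicated vesicles mimic the plasma membrane (PE/PC/PS/PI/SM/CH/dPE/PIPn, 27.5/10.5/21/4.5/4.5/25/5/2 mol%). Sample: 0.5 μM protein, 300 μM total lipid, 3 μM accessible PI(4,5)P2 or PI(3,4,5)P3, pH 7.4 HEPES/KCl buffer plus 10 mM DTT, 25°C. IP6 titrated while FRET decrease is monitored. Protein-free control subtracted. KD(PIPn) calculated from fitted KI(IP6)app and KD(IP6).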

[3] = Stopped-flow association and dissociation kinetics, PM; format: binding
How it was run: (§1)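 Stopped-flow FRET in binding buffer plus 10 mM DTT, 25°C, on plasma-membrane-mimic vesicles. Association: 0.5 μM PH domain mixed with vesicles (300 μM total lipid, 3 μM accessible PIP); kon from the dominant fast phase of a double-exponential fit. Dissociation: preformed complex mixed with excess IP6 (PI(3,4,5)P3: 10 mM wild type, 20 mM mutants; PI(4,5)P2: 8 mM). KD = koff/kon; ≥3 runs averaged.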

NIH 3T3 cells = assay: Live cell imaging of plasma membrane targeting of citrine-coupled PH domains; format: cell-based; settings: serum-starved NIH 3T3 cells
How it was run: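 NIH 3T3 fibroblasts grown in DMEM with 10% FBS and transfected with Lipofectamine 2000 (4 μg DNA) with N-terminal citrine–PH fusions. Replated 24–48 h post-transfection, then serum-starved 6 h in DMEM with 0.2% BSA at 37°C. Imaged live by wide-field fluorescence microscopy in HEPES-buffered HBSS, pH 7.4, with 0.01% BSA.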

[4] = Stopped-flow association and dissociation kinetics, PM; format: binding; remark: listed apart in the source
How it was run: as §1

| Kd [1] [nM] | weaker binding of membrane-bound PI(4,5)P2 than PI(3,4,5)P3 [2] | Kd ([3]; read-out: KD (koff/kon), PM(+)PI(3,4,5)P3, calculated from kinetic constants) [nM] | Kd ([4]; read-out: KD (koff/kon), PM(+)PI(4,5)P2, calculated from kinetic constants) [nM] | Molecule | kon ([3]; PM(+)PI(3,4,5)P3, 25°C) | koff ([3]; PM(+)PI(3,4,5)P3, excess IP6, 25°C) [s⁻¹] | relocation from plasma membrane to cytoplasm on PI(4,5)P2 hydrolysis (NIH 3T3 cells; 20 μM ionomycin, 2 mM extracellular Ca2+, three minute) | cellular distribution in resting cells (NIH 3T3 cells; citrine fusion) | kon ([4]; PM(+)PI(4,5)P2, 25°C) | koff ([4]; PM(+)PI(4,5)P2, excess IP6, 25°C) [s⁻¹] |
| --- | --- | --- | --- | --- | --- | --- | --- | --- | --- | --- |
| 20000 ± 3000 | over 200 fold | 55 ± 1 | – | WT: native PH domain of human GRP1 (residues 255–392), GST-fusion purified; citrine fusion in cells (protein, UniProt O43739 255-392, looked up, fragment, PH domain GST or citrine fusion) GNDLTHTFFNPDREGWLLKLGGGRVKTWKRRWFILTDNCLYYFEYTTDKEPRGIIPLENLSIREVEDPRKPNCFELYNPSHKGQVIKACKTEADGRVVEGNHVVYRISAPSPEEKEEWMKSIKASISRDPFYDMLATR | 14 ± 1 ×10^6 M^−1 s^−1 | 0.79 ± 0.01 | – | – | – | – |
| 4000 ± 1000 | – | – | 81 ± 5 | PLCδ1: PH domain of mouse PLCδ1 (residues 12–142), PI(4,5)P2-specific control (protein, UniProt Q8R3B1 12-142, looked up, fragment, PH domain) GLQDDPDLQALLKGSQLLKVKSSSWRRERFYKLQEDCKTIWQESRKVMRSPESQLFSIEDIQEVRMGHRTEGLEKFARDIPEDRCFSIVFKDQRNTLDLIAPSPADVQHWVQGLRKIIDRSGSMDQRQKLQ | – | – | fully relocates | targeted to plasma membrane | 180 ± 10 ×10^6 M^−1 s^−1 | 15 ± 1 |
